# Reference: ChEMBL document CHEMBL5247675, “Antimicrobial Peptides Incorporating Halogenated Marine-Derived Amino Acid Substituents” (ACS Med Chem Lett, 2023)
# Non-standard residues stand in square brackets, D forms with d. Residues, ends and D or L forms follow the SMILES beside them. *: point of attachment. Bip = N[C@@H](Cc1ccc(-c2ccccc2)cc1)C(=O)O; Lys(Me3) = C[N+](C)(C)CCCC[C@H](N)C(=O)O; NHPhenethyl = c1ccc(CCN*)cc1
# Key:
# [1] = test system: Escherichia coli; assay: Antimicrobial activity against Escherichia coli ATCC 25922 assessed as reduction in microbial growth incubated for 18 hrs by CLSI protocol based two fold serial dilution method; type: functional
# [2] = test system: Aspergillus fumigatus; assay: Antimicrobial activity against clinical isolate Aspergillus fumigatus SVB-F136 assessed as reduction in microbial growth incubated for 48 hrs by CLSI protocol based broth microdilution method; type: functional
# Outline: (§1)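 Clinical isolates of the fungi were subcultured from Auckland City Hospital. MICs were determined following Clinical and Laboratory Standards Institute recommended protocols.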
# [3] = test system: Candida albicans; assay: Antimicrobial activity against Candida albicans SC5314 assessed as reduction in microbial growth incubated for 48 hrs by CLSI protocol based broth microdilution method; type: functional
# [4] = test system: Staphylococcus aureus; assay: Antimicrobial activity against Staphylococcus aureus ATCC 29213 assessed as reduction in microbial growth incubated for 18 hrs by CLSI protocol based two fold serial dilution method; type: functional
# [5] = test system: Cyberlindnera jadinii; assay: Antimicrobial activity against clinical isolate Candida utilis SVB-Y1 assessed as reduction in microbial growth incubated for 48 hrs by CLSI protocol based broth microdilution method; type: functional; settings: Williopsis jadinii; outline: as §1
# [6] = Hemolytic activity in human RBC assessed as hemolysis rate incubated for 45 mins by spectrophotometric assay; type: toxicity, cell-based, Erythrocyte; settings: human red blood cells
# [7] = Hemolytic activity in human RBC assessed as hemolysis rate at 100 uM incubated for 45 mins by spectrophotometric assay relative to control; type: toxicity, cell-based, Erythrocyte; settings: human red blood cells, read-out: Activity
# Outline: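 Isolated, washed human erythrocytes were exposed to each compound at a single concentration of 100 μM. Percent hemolysis was recorded as a relative measure between compounds.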
# [8] = Cytotoxicity against human HeLa cells assessed as reduction in cell viability incubated for 24 hrs by PrestoBlue assay; type: toxicity, cell-based
# Outline: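 HeLa (human epithelial) cells were exposed to serial peptide dilutions from 1.4 to 87.5 μM for 24 h at 37 °C. Viability was read by PrestoBlue, and IC50 was taken from dose–response curves. There were two independent experiments, each in triplicate, reported as mean ± SD.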
Compound,MIC [1],MIC [2],MIC [3],MIC [4],MIC [5],EC50 at 45 min [6],"hemolysis at 0.75 h, 100 µM [7]",IC50 at 24 h [8]
COc1ccc(CCNC(=O)[C@H](CCCNC(=N)N)NC(=O)[C@H](Cc2ccc(-c3ccc(OC)c(Br)c3)cc2)NC(=O)[C@@H](N)CCCNC(=N)N)cc1Br,> 64 µM,> 64 µM,32 µM,> 64 µM,4 µM,–,0.29%,–
COc1c(Br)cc(CCNC(=O)[C@H](CCCCN)NC(=O)[C@H](Cc2cc(Br)c(OC)c(Br)c2)NC(=O)[C@@H](N)CCCCN)cc1Br,> 64 µM,> 64 µM,> 64 µM,64 µM,32 µM,–,–,–
COc1c(Br)cc(CCNC(=O)[C@H](CCCNC(=N)N)NC(=O)[C@H](Cc2c[nH]c3ccccc23)NC(=O)[C@@H](N)CCCNC(=N)N)cc1Br,> 64 µM,64 µM,8 µM,64 µM,8 µM,–,0.35%,–
C[N+](C)(C)CCCC[C@H](NC(=O)[C@H](Cc1ccc(-c2ccccc2)cc1)NC(=O)[C@@H](N)CCCC[N+](C)(C)C)C(=O)NCCc1ccccc1 (H-[Lys(Me3)]-[Bip]-[Lys(Me3)]-NHPhenethyl),> 64 µM,> 64 µM,> 64 µM,> 64 µM,64 µM,–,–,–
COc1c(Br)cc(CCNC(=O)[C@H](CCCNC(=N)N)NC(=O)[C@H](Cc2c[nH]c3cc(Br)ccc23)NC(=O)[C@@H](N)CCCNC(=N)N)cc1Br,16 µM,16 µM,2 µM,8 µM,2 µM,–,1.19%,> 87.5 µM
N=C(N)NCCC[C@H](NC(=O)[C@H](Cc1ccc(-c2cc(Br)c(O)c(Br)c2)cc1)NC(=O)[C@@H](N)CCCNC(=N)N)C(=O)NCCc1cc(Br)c(O)c(Br)c1,> 64 µM,≥ 64 µM,> 64 µM,> 64 µM,64 µM,–,–,–
N=C(N)NCCC[C@H](NC(=O)[C@@H](Cc1c[nH]c2cc(Br)ccc12)NC(=O)[C@@H](N)CCCNC(=N)N)C(=O)NCCc1ccccc1,> 64 µM,> 64 µM,> 64 µM,> 64 µM,16 µM,–,0.27%,–
COc1c(Br)cc(CCNC(=O)[C@H](CCCNC(=N)N)NC(=O)[C@H](Cc2ccc(-c3cc(Br)c(OC)c(Br)c3)cc2)NC(=O)[C@@H](N)CCCNC(=N)N)cc1Br,8 µM,16 µM,4 µM,4 µM,4 µM,–,1.62%,> 87.5 µM
C[C@@H]1[C@H](O)[C@@H](C)/C=C/C=C/C=C/C=C/C=C/C=C/C=C/[C@H](O[C@@H]2O[C@H](C)[C@@H](O)[C@H](N)[C@@H]2O)C[C@@H]2O[C@](O)(C[C@@H](O)C[C@@H](O)[C@H](O)CC[C@@H](O)C[C@@H](O)CC(=O)O[C@H]1C)C[C@H](O)[C@H]2C(=O)O [AMPHOTERICIN B],–,4 µM,1 µM,–,2 µM,–,–,–
N=C(N)NCCC[C@H](NC(=O)[C@H](Cc1ccccc1)NC(=O)[C@@H](N)CCCNC(=N)N)C(=O)NCCc1ccccc1 (H-Arg-Phe-Arg-NHPhenethyl),> 64 µM,> 64 µM,> 64 µM,> 64 µM,> 64 µM,–,0.33%,–
N=C(N)NCCC[C@H](NC(=O)[C@H](Cc1c[nH]c2cc(Br)ccc12)NC(=O)[C@@H](N)CCCNC(=N)N)C(=O)NCCc1ccccc1,> 64 µM,> 64 µM,16 µM,> 64 µM,8 µM,–,0.29%,> 87.5 µM
CC1(C)S[C@@H]2[C@H](NC(=O)[C@H](N)c3ccc(O)cc3)C(=O)N2[C@H]1C(=O)O [AMOXICILLIN],16 µM,–,–,4 µM,–,–,–,–

# More lines, main results first:
MIC [1],MIC [2],MIC [3],MIC [4],MIC [5],Compound,EC50 at 45 min [6],"hemolysis at 0.75 h, 100 µM [7]",IC50 at 24 h [8]
> 64 µM,> 64 µM,> 64 µM,> 64 µM,> 64 µM,COc1c(Br)cc(C[C@H](NC(=O)CCCCC[N+](C)(C)C)C(=O)N[C@@H](CCCNC(=N)N)C(=O)NCCc2ccccc2)cc1Br,–,–,–
2 µM,8 µM,4 µM,2 µM,2 µM,CC(C)(C)c1cc(C(C)(C)C)c2[nH]c(C(C)(C)C)c(C[C@H](NC(=O)[C@@H](N)CCCNC(=N)N)C(=O)N[C@@H](CCCNC(=N)N)C(=O)NCCc3ccccc3)c2c1 [LTX-109],222 µM,4.23%,46.6 µM
> 64 µM,64 µM,16 µM,> 64 µM,8 µM,COc1c(Br)cc(C[C@H](NC(=O)[C@@H](N)CCCNC(=N)N)C(=O)N[C@@H](CCCNC(=N)N)C(=O)NCCc2ccccc2)cc1Br,–,0.34%,–
> 64 µM,> 64 µM,> 64 µM,> 64 µM,> 64 µM,C[N+](C)(C)CCCC[C@H](NC(=O)[C@H](Cc1ccc(-c2ccccc2)cc1)NC(=O)[C@@H](N)CCCNC(=N)N)C(=O)NCCc1ccccc1 (H-Arg-[Bip]-[Lys(Me3)]-NHPhenethyl),–,–,–
> 64 µM,> 64 µM,> 64 µM,> 64 µM,> 64 µM,C[N+](C)(C)CCCCC[C@H](N)C(=O)N[C@@H](Cc1ccc(-c2ccccc2)cc1)C(=O)N[C@@H](CCCNC(=N)N)C(=O)NCCc1ccccc1,–,–,–
16 µM,16 µM,4 µM,8 µM,4 µM,COc1c(Br)cc(-c2ccc(C[C@H](NC(=O)[C@@H](N)CCCNC(=N)N)C(=O)N[C@@H](CCCNC(=N)N)C(=O)NCCc3ccccc3)cc2)cc1Br,–,1.38%,> 87.5 µM
> 64 µM,> 64 µM,> 64 µM,> 64 µM,> 64 µM,C[N+](C)(C)CCCC[C@H](N)C(=O)N[C@@H](Cc1ccc(-c2ccccc2)cc1)C(=O)N[C@@H](CCCNC(=N)N)C(=O)NCCc1ccccc1 (H-[Lys(Me3)]-[Bip]-Arg-NHPhenethyl),–,–,–
0.0625 µM,–,–,> 64 µM,–,POLYMYXIN B,–,–,–
> 64 µM,> 64 µM,2 µM,32 µM,2 µM,COc1ccc(-c2ccc(C[C@H](NC(=O)[C@@H](N)CCCNC(=N)N)C(=O)N[C@@H](CCCNC(=N)N)C(=O)NCCc3ccccc3)cc2)cc1,–,0.4%,> 87.5 µM
> 64 µM,> 64 µM,> 64 µM,> 64 µM,> 64 µM,COc1c(Br)cc(C[C@H](NC(=O)[C@@H](N)CCCNC(=N)N)C(=O)N[C@@H](CCCNC(=N)N)C(=O)NCCc2c[nH]c3cc(Br)ccc23)cc1Br,–,–,–
